Experimental findings from ChEMBL document CHEMBL3232980, “Studies on the antiproliferative effects of tropolone derivatives in Jurkat T-lymphocyte cells” (2014) are described below.

For experiment [1], the system named is Jurkat. In words: Cell cycle arrest in human Jurkat cells assessed as accumulation at G0/G1-phase at 10 uM after 12 hrs by propidium iodide staining-based flow cytometric analysis (reference value: 4.16%). In kind it is functional. For orientation: In flow cytometry, cells or beads pass a laser one at a time.
In experiment [2] the test system is Jurkat. The experiment can be described thus: Cell cycle arrest in human Jurkat cells assessed as accumulation at G1-phase at 10 uM after 12 hrs by propidium iodide staining-based flow cytometric analysis (reference value: 65%). Type of experiment: functional.
The test system of experiment [3] is Jurkat. In words: Cell cycle arrest in human Jurkat cells assessed as accumulation at S-phase at 10 uM after 12 hrs by propidium iodide staining-based flow cytometric analysis (reference value: 19.5%). In kind it is functional.
Experiment [4] relates to Jurkat. In words: Cell cycle arrest in human Jurkat cells assessed as accumulation at G2/M-phase at 10 uM after 12 hrs by propidium iodide staining-based flow cytometric analysis (reference value: 10%). In kind it is functional.
The subject of experiment [5] is Jurkat. In words: Cell cycle arrest in human Jurkat cells assessed as accumulation at G0/G1-phase at 10 uM after 24 hrs by propidium iodide staining-based flow cytometric analysis (reference value: 2.39%). In kind it is functional.
Experiment [6] concerns Jurkat. The experiment can be described thus: Cell cycle arrest in human Jurkat cells assessed as accumulation at G1-phase at 10 uM after 24 hrs by propidium iodide staining-based flow cytometric analysis (reference value: 60.90%). In kind it is functional.
Experiment [7] has as its system Jurkat. The experiment can be described thus: Cell cycle arrest in human Jurkat cells assessed as accumulation at S-phase at 10 uM after 24 hrs by propidium iodide staining-based flow cytometric analysis (reference value: 20.90%). In kind it is functional.
For experiment [8], the system named is Jurkat. The experiment can be described thus: Cell cycle arrest in human Jurkat cells assessed as accumulation at G2/M-phase at 10 uM after 24 hrs by propidium iodide staining-based flow cytometric analysis (reference value: 14.30%). Type of experiment: functional.
For experiment [9], the system named is Jurkat. In words: Cell cycle arrest in human Jurkat cells assessed as accumulation at G0/G1-phase at 10 uM after 36 hrs by propidium iodide staining-based flow cytometric analysis (reference value: 1.80%). Type of experiment: functional.
The subject of experiment [10] is Jurkat. In words: Cell cycle arrest in human Jurkat cells assessed as accumulation at G1-phase at 10 uM after 36 hrs by propidium iodide staining-based flow cytometric analysis (reference value: 59.10%). Type of experiment: functional.
Experiment [11] relates to Jurkat. In words: Cell cycle arrest in human Jurkat cells assessed as accumulation at S-phase at 10 uM after 36 hrs by propidium iodide staining-based flow cytometric analysis (reference value: 23%). In kind it is functional.
The subject of experiment [12] is Jurkat. In words: Cell cycle arrest in human Jurkat cells assessed as accumulation at G2/M-phase at 10 uM after 36 hrs by propidium iodide staining-based flow cytometric analysis (reference value: 14.20%). In kind it is functional.
The test system of experiment [13] is Jurkat. In words: Induction of apoptosis in human Jurkat cells assessed as viable cells at 10 uM after 24 hrs by annexin V-FITC/propidium iodide staining-based FACS flow cytometric analysis (reference value: 99.3%). In kind it is functional. Conditions: read-out: Activity. The gist of the method:
(§1)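 About 1 × 10^6 log-phase Jurkat cells treated in 6-well plates; untreated controls. Cells washed in cold PBS and resuspended in annexin-binding buffer (10 mM HEPES, 140 mM NaCl, 2.5 mM CaCl2, pH 7.4). Stained with FITC-annexin V plus propidium iodide, then gated by flow cytometry: live (AnnV−/PI−), early apoptotic (AnnV+/PI−), late apoptotic/necrotic (AnnV+/PI+).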

Experiment [14] relates to Jurkat. The experiment can be described thus: Induction of apoptosis in human Jurkat cells assessed as early apoptotic cells at 10 uM after 24 hrs by annexin V-FITC/propidium iodide staining-based FACS flow cytometric analysis (reference value: 0.32%). Type of experiment: functional. The gist of the method:
as §1

For experiment [15], the system named is Jurkat. The experiment can be described thus: Induction of apoptosis in human Jurkat cells assessed as late apoptotic cells at 10 uM after 24 hrs by annexin V-FITC/propidium iodide staining-based FACS flow cytometric analysis (reference value: 0.0401%). Type of experiment: functional. Summed up: as §1
Experiment [16] deals with Jurkat. The experiment can be described thus: Induction of apoptosis in human Jurkat cells assessed as cell death at 10 uM after 24 hrs by annexin V-FITC/propidium iodide staining-based FACS flow cytometric analysis (reference value: 0.348%). In kind it is functional. Summed up:
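~1×10^6 log-phase Jurkat cells (RPMI 1640, 10% FBS, pen/strep, L-glutamine) treated in 6-well plates; untreated wells as controls. Cells washed in cold PBS and resuspended in annexin-binding buffer (10 mM HEPES, 140 mM NaCl, 2.5 mM CaCl2, pH 7.4). Stained with fluorescein-annexin V plus PI and read by flow cytometry. Gates: live A−/PI−, early apoptotic A+/PI−, late apoptotic/necrotic A+/PI+.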

The test system of experiment [17] is Jurkat. In words: Induction of apoptosis in human Jurkat cells assessed as caspase 3/7 activation at 10 uM after 6 hrs by luminescence assay (reference value: 59,417 +/- 10002.74 no unit). In kind it is functional.
The subject of experiment [18] is Jurkat. In words: Induction of apoptosis in human Jurkat cells assessed as caspase 3/7 activation at 10 uM after 12 hrs by luminescence assay (reference value: 69,935 +/- 7003.63 no unit). Type of experiment: functional.
The test system of experiment [19] is Jurkat. The experiment can be described thus: Induction of apoptosis in human Jurkat cells assessed as caspase 3/7 activation at 10 uM after 24 hrs by luminescence assay (reference value: 136,627 +/- 31846.96 no unit). In kind it is functional.
The subject of experiment [20] is Jurkat. The experiment can be described thus: Induction of apoptosis in human Jurkat cells assessed as caspase 3/7 activation at 10 uM after 48 hrs by luminescence assay (reference value: 109,510 +/- 4710.453 no unit). In kind it is functional.
Experiment [21] concerns Jurkat. In words: Induction of apoptosis in human Jurkat cells assessed as caspase 8 responsive cells level at 10 uM after 24 hrs by FACS flow cytometric analysis (reference value: 0.32%). Type of experiment: functional.
In experiment [22] the target is T1, Histone deacetylase (Homo sapiens) (UniProt Q13547+O15379+Q9UBN7+Q92769+Q9UQL6+Q8WUI4+Q9BY41+Q96DB2+P56524+Q9UKV0+Q969S8). The following applies: Jurkat, at 10 µM.
For experiment [23], the target named is T1, Histone deacetylase (Homo sapiens). The following applies: Jurkat.
For experiment [24] the target is unchanged. The following applies: Jurkat. This is another data set of the same source.
Experiment [25] has as its system Jurkat. In words: Increase in p21 protein expression in human Jurkat cells at 10 to 50 uM after 24 hrs by FACS flow cytometric analysis. Type of experiment: functional, cell-based. The gist of the method: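 Jurkat cells (~1 × 10^6, log phase) treated 24 h at 10 or 50 µM; no-inhibitor controls. Fixed in 4% PFA for 20 min, held overnight at 4°C in 5% BSA/PBS, permeabilized with 0.5% Triton X-100, blocked with 10% goat serum. Stained with anti-p21 (1:100) and FITC secondary (1:1000). Read-out was geometric mean fluorescence intensity by flow cytometry.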

Experiment [26] has as its system Jurkat. The experiment can be described thus: Increase in p21 mRNA level in human Jurkat cells at 10 to 50 uM after 24 hrs by quantitative RT-PCR analysis. Type of experiment: functional, cell-based. Summed up: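 Roughly 5 × 10^6 Jurkat cells treated 24 h at 10 and 50 µM; untreated cells served as controls. RNA extracted with Trizol, and 2 µg reverse-transcribed. p21 and beta-actin quantified by TaqMan real-time PCR, run in triplicate.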

Calls of active or inactive are those of the source. The rule behind the calls is not given here.

In the case of `O=C(CCCCCCC(=O)Nc1ccccc1)NO` [VORINOSTAT], the Activity in the experiment with Jurkat [1] stood at 20.4%; in the experiment with Jurkat [2], 25.9%; in the experiment on Jurkat [3] it was 31.6%; in the experiment with Jurkat [4], 19.7%; with Jurkat [5], 48.9%; in the experiment with Jurkat [6], 7.46%. In addition, the Activity in the experiment with Jurkat [7] was determined as 19.9%; in the experiment with Jurkat [8], 12.3%; in the experiment on Jurkat [9] it was 60.8%; in the experiment with Jurkat [10], 6.9%; in the experiment with Jurkat [11], 15.6%; with Jurkat [12], 14.9%. Also, the Activity in the experiment on Jurkat [14] is recorded as 35.9%; in the experiment on Jurkat [15], 0.412%; in the experiment with Jurkat [16] it was 1.03%; in the experiment with Jurkat [21], 35.9%. The viability at 10 µM in the experiment on Jurkat [13] stood at 62.6%. Moreover, the RLU in the experiment on Jurkat [17] came to 53518; in the experiment with Jurkat [18], 157988; with Jurkat [19], 125484; with Jurkat [20], 95463.
On to `O=c1cc(-c2ccccc2)cccc1O`, for which the Activity in the experiment on Jurkat [1] is listed as 16.3%; with Jurkat [2], 71.5%; with Jurkat [3], 10.2%; in the experiment on Jurkat [4], 1.25%; in the experiment on Jurkat [5], 13.9%; in the experiment with Jurkat [6], 66.5%. Also, the Activity in the experiment with Jurkat [7] worked out at 15.8%; with Jurkat [8] it was 2.58%; with Jurkat [9] it was 13.4%; in the experiment on Jurkat [10] it was 65.9%; in the experiment on Jurkat [11], 14.6%; in the experiment on Jurkat [12] it was 4.35%. Besides, the Activity was determined as 0.4% in the experiment with Jurkat [14], 0.0285% in the experiment with Jurkat [15], 0.186% in the experiment with Jurkat [16] and 0.4% in the experiment on Jurkat [21]. Besides, in the experiment with Jurkat [13], the viability at 10 µM was determined as 99.4%. The RLU in the experiment on Jurkat [17] was found to be 73949; in the experiment on Jurkat [18], 110650; in the experiment with Jurkat [19], 80438; with Jurkat [20], 71048. The inhibition entry in experiment [22] was “inactive”. Besides, the Flu intensity in [23] was found to be 2.12; in [24] it was 24.
In the case of `O=c1c(O)ccccc1-c1ccccc1`, the outcome in the experiment on Jurkat [25] was Active. For the same compound, in the experiment on Jurkat [26], the outcome was inactive. The Activity was 22.3% in the experiment with Jurkat [1]; 64.3% in the experiment on Jurkat [2]; 11.1% in the experiment with Jurkat [3]; 1.39% in the experiment on Jurkat [4]; 13.9% with Jurkat [5]; 70.2% in the experiment on Jurkat [6]. Also, the Activity in the experiment on Jurkat [7] is 13.3%; in the experiment on Jurkat [8] it was 1.81%; in the experiment on Jurkat [9], 18.5%; in the experiment on Jurkat [10] it was 64.2%; with Jurkat [11], 13.3%; in the experiment on Jurkat [12], 2.97%. Moreover, the Activity in the experiment on Jurkat [14] is listed as 0.434%; with Jurkat [15] it was 0.158%; in the experiment with Jurkat [16] it was 0.513%; with Jurkat [21], 0.43%. In addition, in the experiment on Jurkat [13], the viability at 10 µM is 98.9%. Moreover, the RLU in the experiment with Jurkat [17] was 88661; in the experiment with Jurkat [18], 97513; with Jurkat [19] it was 76948; in the experiment with Jurkat [20] it was 105357. The inhibition result in [22] is “inactive”. The Flu intensity in experiment [23] was determined as 13.7; in experiment [24], 24.6.
